The record followed here is PMC4094378 (European journal of medicinal chemistry, 2014).

Test [1] relates to SEM cells. Kind of test: Cell growth inhibitory activity. The format is cell-based, human. Conditions: read-out: IC50 SEM; 72 h, MTT; mean ± SE. The method, boiled down: (§1)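 Jurkat, CEM and SEM cells were grown in RPMI-1640, and HeLa, MCF-7, HT-29 and LoVo in DMEM, each with 10% FBS and penicillin/streptomycin. Wells got 8 × 10^3 cells and were preincubated 18 h at 37 °C in 5% CO2. Test compound from a 10 mM DMSO stock was diluted in medium (final DMSO ≤0.25%) and applied for 72 h. Read-out was MTT. IC50 is the concentration giving 50% inhibition of proliferation, from dose–response curves of ≥3 independent experiments, mean ± SE.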

The test system of test [2] is panel of seven human cancer cell lines. The experiment in a line: Antiproliferative activity across the panel of seven cancer cell lines. In kind it is cell-based. Particulars: 4′-methoxy replaced by 4′-ethoxy. The method, boiled down: as §1
The test system of test [3] is CEM cells. Kind of test: Cell growth inhibitory activity. The format is cell-based, human. Particulars: read-out: IC50 CEM; 72 h, MTT; mean ± SE. The method, boiled down: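 Human T-cell leukemia cells grown in RPMI-1640 with 10% FBS, penicillin G 115 units/mL and streptomycin 115 μg/mL. 8 × 10^3 cells/well were preincubated 18 h at 37 °C, 5% CO2, then exposed to graded compound concentrations in complete medium from 10 mM DMSO stocks (final DMSO ≤0.25%) for 72 h at 37 °C. Viability was read by MTT, and IC50 is the concentration inhibiting proliferation by 50%.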

The test system of test [4] is HeLa cells. Kind of test: Cell growth inhibitory activity. In kind it is cell-based, human. Particulars: read-out: IC50 HeLa; 72 h, MTT; mean ± SE. Summed up:
as §1

The subject of test [5] is Jurkat cells. Kind of test: Cell growth inhibitory activity. In kind it is cell-based, human. Conditions: read-out: IC50 Jurkat; 72 h, MTT; mean ± SE. The method, boiled down: as §1
For test [6], the system named is HT-29 cells. The experiment in a line: Cell growth inhibitory activity. Particulars: read-out: IC50 HT-29; 72 h, MTT; mean ± SE. In kind it is cell-based, human. Summed up: as §1
In test [7] the test system is LoVo cells. The experiment in a line: Cell growth inhibitory activity. Particulars: read-out: IC50 LoVo; 72 h, MTT; mean ± SE. The format is cell-based, human. Summed up: as §1
The subject of test [8] is MCF-7 cells. The experiment in a line: Cell growth inhibitory activity. The format is cell-based, human. Particulars: read-out: IC50 MCF-7; 72 h, MTT; mean ± SE. Summed up: as §1

For the substance “2-Bromo-N-(4-{(1E)-3-oxo-3-[(4-ethoxyphenyl)amino] prop-1-en-1-yl}phenyl)-acrylamide [4j]”, the IC50 in test [1] was determined as 180 ± 40 nM; in test [3], 98 ± 33 nM; in test [4], 2000 ± 130 nM; in test [5], 930 ± 120 nM; in test [6], 3400 ± 300 nM; in test [7] it was 850 ± 30 nM. Moreover, the IC50 in test [8] amounted to 5500 ± 1000 nM. The “fold reduction in activity vs 4i” value in test [2] is 2–4 fold.
